Broadly, the IC50 is the concentration needed to halve the response being measured.

In experiment [1] the test system is SMMC-7721. In words: Anticancer activity against human SMMC7721 cells assessed as reduction in cell viability incubated for 48 hrs MTT assay. Format: functional, cell-based. Particulars: SMMC-7721, 48 h. The method, boiled down:
(§1)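 MTT assay on human hepatocarcinoma SMMC-7721, lung carcinoma A549 and nasopharyngeal carcinoma CNE2 cells, with matrine as comparator and cisplatin as positive control. IC50 is the concentration that lowers optical density of treated cells by 50% versus untreated cells, given as the mean ± SD of three experiments.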
(Tetrazolium assays rely on reduction of a dye to a coloured formazan, in cell work by metabolically active cells.)

In the next experiment the test system is A549. As to the kind of experiment: Anticancer activity against human A549 cells assessed as reduction in cell viability incubated for 48 hrs MTT assay. The note with it: A549, 48 h. Format: functional, cell-based. An outline of the steps: as §1
Experiment [2] deals with CNE-2. As to the kind of experiment: Anticancer activity against human CNE2 cells assessed as reduction in cell viability incubated for 48 hrs MTT assay. Format: functional, cell-based. Particulars: CNE-2, 48 h. An outline of the steps:
as §1

For experiment [3], the system named is CNE-2. As to the kind of experiment: Induction of apoptosis in human CNE2 cells assessed as viable cells level at 20 uM incubated for 24 hrs by Annexin V-FITC/PI dual staining based flow cytometry (reference value: 91.6%). Format: functional. An outline of the steps: (§2)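 CNE2 and SMMC-7721 cells were treated for 24 h at 0, 5, 10 or 30 µM, or at 0, 10, 20 or 50 µM depending on compound. Cells were stained with Annexin V-FITC/propidium iodide and quantified by flow cytometry. Apoptotic cells were counted as AV+/PI− (lower right) plus AV+/PI+ (upper right) quadrants.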
A general note: In flow cytometry, cells or beads pass a laser one at a time.

For experiment [4], the system named is CNE-2. In words: Induction of apoptosis in human CNE2 cells assessed as early apoptotic cells level at 20 uM incubated for 24 hrs by Annexin V-FITC/PI dual staining based flow cytometry (reference value: 3.56%). Type of experiment: functional. The method, boiled down:
as §2

Experiment [5] concerns CNE-2. In words: Induction of apoptosis in human CNE2 cells assessed as late apoptotic cells level at 20 uM incubated for 24 hrs by Annexin V-FITC/PI dual staining based flow cytometry (reference value: 1.37%). Format: functional. The method, boiled down:
as §2

The subject of experiment [6] is CNE-2. In words: Induction of apoptosis in human CNE2 cells assessed as necrotic cells level at 20 uM incubated for 24 hrs by Annexin V-FITC/PI dual staining based flow cytometry (reference value: 3.43%). Type of experiment: functional. The method, boiled down:
as §2

Experiment [7] deals with CNE-2. In words: Induction of apoptosis in human CNE2 cells assessed as viable cells level at 50 uM incubated for 24 hrs by Annexin V-FITC/PI dual staining based flow cytometry (reference value: 91.6%). Type of experiment: functional. The method, boiled down: as §2
Experiment [8] has as its system CNE-2. In words: Induction of apoptosis in human CNE2 cells assessed as early apoptotic cells level at 50 uM incubated for 24 hrs by Annexin V-FITC/PI dual staining based flow cytometry (reference value: 3.56%). Format: functional. An outline of the steps:
as §2

The test system of experiment [9] is CNE-2. As to the kind of experiment: Induction of apoptosis in human CNE2 cells assessed as late apoptotic cells level at 50 uM incubated for 24 hrs by Annexin V-FITC/PI dual staining based flow cytometry (reference value: 1.37%). Format: functional. An outline of the steps: as §2
Experiment [10] has as its system CNE-2. As to the kind of experiment: Induction of apoptosis in human CNE2 cells assessed as necrotic cells level at 50 uM incubated for 24 hrs by Annexin V-FITC/PI dual staining based flow cytometry (reference value: 3.43%). Type of experiment: functional. The method, boiled down:
as §2

The subject of experiment [11] is SMMC-7721. As to the kind of experiment: Induction of apoptosis in human SMMC7721 cells assessed as viable cells level at 10 uM incubated for 24 hrs by Annexin V-FITC/PI dual staining based flow cytometry (reference value: 96.2%). Type of experiment: functional. The method, boiled down: as §2
In experiment [12] the test system is SMMC-7721. In words: Induction of apoptosis in human SMMC7721 cells assessed as early apoptotic cells level at 10 uM incubated for 24 hrs by Annexin V-FITC/PI dual staining based flow cytometry (reference value: 1%). Type of experiment: functional. The method, boiled down: as §2
The subject of experiment [13] is SMMC-7721. As to the kind of experiment: Induction of apoptosis in human SMMC7721 cells assessed as late apoptotic cells level at 10 uM incubated for 24 hrs by Annexin V-FITC/PI dual staining based flow cytometry (reference value: 1.6%). Format: functional. The method, boiled down: as §2
Experiment [14] deals with SMMC-7721. In words: Induction of apoptosis in human SMMC7721 cells assessed as necrotic cells level at 10 uM incubated for 24 hrs by Annexin V-FITC/PI dual staining based flow cytometry (reference value: 1.18%). Type of experiment: functional. The method, boiled down: as §2
Experiment [15] concerns SMMC-7721. In words: Induction of apoptosis in human SMMC7721 cells assessed as viable cells level at 20 uM incubated for 24 hrs by Annexin V-FITC/PI dual staining based flow cytometry (reference value: 96.2%). Format: functional. An outline of the steps: as §2
Experiment [16] concerns SMMC-7721. As to the kind of experiment: Induction of apoptosis in human SMMC7721 cells assessed as early apoptotic cells level at 20 uM incubated for 24 hrs by Annexin V-FITC/PI dual staining based flow cytometry (reference value: 1%). Format: functional. The method, boiled down:
as §2

For experiment [17], the system named is SMMC-7721. In words: Induction of apoptosis in human SMMC7721 cells assessed as late apoptotic cells level at 20 uM incubated for 24 hrs by Annexin V-FITC/PI dual staining based flow cytometry (reference value: 1.6%). Format: functional. An outline of the steps: as §2
Experiment [18] concerns SMMC-7721. As to the kind of experiment: Induction of apoptosis in human SMMC7721 cells assessed as necrotic cells level at 20 uM incubated for 24 hrs by Annexin V-FITC/PI dual staining based flow cytometry (reference value: 1.18%). Type of experiment: functional. The method, boiled down:
as §2

Experiment [19] relates to SMMC-7721. As to the kind of experiment: Induction of apoptosis in human SMMC7721 cells assessed as viable cells level at 50 uM incubated for 24 hrs by Annexin V-FITC/PI dual staining based flow cytometry (reference value: 96.2%). Type of experiment: functional. An outline of the steps: as §2
Experiment [20] relates to SMMC-7721. In words: Induction of apoptosis in human SMMC7721 cells assessed as early apoptotic cells level at 50 uM incubated for 24 hrs by Annexin V-FITC/PI dual staining based flow cytometry (reference value: 1%). Format: functional. The method, boiled down:
as §2

Experiment [21] relates to SMMC-7721. As to the kind of experiment: Induction of apoptosis in human SMMC7721 cells assessed as late apoptotic cells level at 50 uM incubated for 24 hrs by Annexin V-FITC/PI dual staining based flow cytometry (reference value: 1.6%). Format: functional. The method, boiled down: as §2
The test system of experiment [22] is SMMC-7721. In words: Induction of apoptosis in human SMMC7721 cells assessed as necrotic cells level at 50 uM incubated for 24 hrs by Annexin V-FITC/PI dual staining based flow cytometry (reference value: 1.18%). Format: functional. The method, boiled down:
as §2

For experiment [23], the system named is SMMC-7721. As to the kind of experiment: Induction of apoptosis in human SMMC7721 cells incubated for 24 hrs by Annexin V-FITC/PI dual staining based flow cytometry. Format: functional, cell-based. An outline of the steps:
as §2

Experiment [24] deals with CNE-2. In words: Induction of apoptosis in human CNE2 cells incubated for 24 hrs by Annexin V-FITC/PI dual staining based flow cytometry. Format: functional, cell-based. An outline of the steps: as §2

Turning to `COc1ccc2c(c1)c(/C=C1\CC[C@@H]3[C@H]4CCCN5CCC[C@@H](CN3C1=O)[C@@H]45)cn2Cc1cccc(Cl)c1`, the IC50 is 3.95 µM in the experiment with SMMC-7721 [1], 4.96 µM in the experiment with A549 and 3.42 µM with CNE-2 [2]. Also, the Activity stood at 58.7% with CNE-2 [3]; 29.9% in the experiment on CNE-2 [4]; 8.7% in the experiment on CNE-2 [5]; 2.7% with CNE-2 [6]; 21.2% in the experiment with CNE-2 [7]; 45.9% in the experiment with CNE-2 [8]. Also, the Activity came out at 28.3% in the experiment on CNE-2 [9]; 4.62% in the experiment on CNE-2 [10]; 60.3% in the experiment with SMMC-7721 [11]; 35.6% in the experiment with SMMC-7721 [12]; 3.4% in the experiment with SMMC-7721 [13]; 0.69% with SMMC-7721 [14]. The Activity in the experiment with SMMC-7721 [15] turned out to be 38.6%; with SMMC-7721 [16] it was 40.6%; in the experiment on SMMC-7721 [17], 18.2%; with SMMC-7721 [18] it was 2.53%; in the experiment on SMMC-7721 [19] it was 2.15%; in the experiment with SMMC-7721 [20], 15.5%. The Activity in the experiment with SMMC-7721 [21] is 79.5%; in the experiment with SMMC-7721 [22], 2.91%; with SMMC-7721 [23], “Dose-dependent effect”; with CNE-2 [24] it was “Dose-dependent effect”.
In the case of `COc1ccc(Cn2cc(/C=C3\CC[C@@H]4[C@H]5CCCN6CCC[C@@H](CN4C3=O)[C@@H]56)c3ccccc32)cc1`, the values for the IC50 with SMMC-7721 [1], in the experiment with A549 and in the experiment with CNE-2 [2] were 8.01 µM, 11.2 µM and 8.43 µM, respectively.
On to `O=C1/C(=C/c2cccn2Cc2ccc(F)cc2)CC[C@@H]2[C@H]3CCCN4CCC[C@@H](CN12)[C@@H]34`, for which the results for the IC50 with SMMC-7721 [1], with A549 and in the experiment with CNE-2 [2] were 34 µM, 31.6 µM and 26.4 µM, respectively.
On the same counts, the results for `CC(C)(C)c1cc(Cn2cccc2/C=C2\CC[C@@H]3[C@H]4CCCN5CCC[C@@H](CN3C2=O)[C@@H]45)cc(C(C)(C)C)c1` are more than 40 µM, more than 40 µM and more than 40 µM.
